A short description of the data set: Toxicity liver stage against HepG2, at 10uM. Type of data set: cell-based. Also noted: test concentration 10 uM, cell line HepG2-A16-CD81EGFP. Conditions: human, HepG2-A16-CD81EGFP cells; read-out: INHIBITION
Summed up:
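Uninfected HepG2-A16-CD81EGFP cells, 3 × 10^3 per well, 1536-well, plated on prespotted compound at 10 μM final, parasite-free screening media added to match infected plates; puromycin 10 μM positive, DMSO 0.5% negative; run in parallel with 48 h PbLuc assay at 37 °C, 5% CO2; viability by CellTiter-Glo luminescence, normalized to controls.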
With `COC(=O)[C@@H]1CN(S(=O)(=O)c2ccccc2)CCN1S(C)(=O)=O`, the cytotoxicity at 10 µM worked out at 0.471%.

Turning to `CCS(=O)(=O)N1CCc2ccc(NC(=O)NC(C)(C)C)cc21`, the cytotoxicity at 10 µM was -6.69%.

Take `Cn1nc(-c2ccccc2)c(Cl)c1C(=O)O`: the cytotoxicity at 10 µM is -45%.

Consider `CNC(=O)c1cn(C)c(-c2nc3cc(NC(C)=O)ccc3n2C)c1OC`, for which the cytotoxicity at 10 µM was -42.5%.

Turning to `O=C(Nc1ccccc1F)C1CN(C(=O)c2ccc3c(c2)OCO3)C1`, the cytotoxicity at 10 µM was -5.96%.

Turning to `CS(=O)(=O)N1CCc2ccc(=O)n(CC3CCOCC3)c2CC1`, the cytotoxicity at 10 µM was found to be 6.4%.

As to `CN(Cc1cccnc1)CC1CC12CCN(Cc1nccs1)CC2` (stereo not given), the cytotoxicity at 10 µM worked out at 10.2%.

On to `O=C(c1ccc(F)cc1)N1C[C@@H]2CN(c3ncccn3)C[C@@H]2C1`, for which the cytotoxicity at 10 µM stood at 7.98%.

In the case of `CC(=O)N1C[C@H]2CCCN(c3ncc(C)cn3)[C@H]2C1`, the cytotoxicity at 10 µM is 9.52%.

Turning to `CCS(=O)(=O)N1CCN(C(=O)C(C)C)CC2(CC(=O)N(C)C2)C1` (stereo not given), the cytotoxicity at 10 µM is 8.4%.

With `Cc1ccoc1C(=O)N1CCCC2(CCCN2S(C)(=O)=O)C1` (stereo not given), the cytotoxicity at 10 µM is -143%.

As for `O=C(NCC1CC1)[C@H]1CC[C@@H]2[C@@H](CCN2Cc2nccs2)O1`, the cytotoxicity at 10 µM worked out at 6.93%.

Consider `O=C(O)c1cc(-c2ccccc2)ns1`, for which the cytotoxicity at 10 µM amounted to 1.91%.

As to `CC(C)(C)n1ncc2c1NC(=O)CC2c1c(F)cccc1F` (stereo not given), the cytotoxicity at 10 µM is -1.53%.

Regarding `CN(C)c1ccc(C(=O)NCC2(c3ccccc3)CCOCC2)cc1`, the cytotoxicity at 10 µM was 6.52%.

Consider `O=C1CNc2ncnc(Nc3cccc(Cn4cccn4)c3)c2N1`, for which the cytotoxicity at 10 µM was 19.8%.

On to `CSc1ccc(-c2noc(CN(Cc3ccccc3)C(C)C)n2)cc1`, for which the cytotoxicity at 10 µM came to 3.88%.

With `Cc1c(NC(=O)c2cccc(Br)c2)c(C(=O)N(C)C)nn1C`, the cytotoxicity at 10 µM is 2.35%.

On to `OC1(c2ccccc2F)CCN(Cc2ccccc2N2CCCC2)CC1`, for which the cytotoxicity at 10 µM was determined as 13.2%.

In the case of `CCn1ncc(S(=O)(=O)N2CCCC3(CC=CNC3=O)C2)c1C` (stereo not given), the cytotoxicity at 10 µM is -7.6%.

`Cc1n[nH]c(C)c1-c1cnc(CC2CCN(C)C2)cn1` (stereo not given): the cytotoxicity at 10 µM is -2.11%.

Regarding `Cn1nc(C2CCNC2)c2c(C(=O)NC3CC3)cc(C3CC3)nc21` (stereo not given), the cytotoxicity at 10 µM was found to be 13.9%.

In the case of `CCC(CC(=O)NS(=O)(=O)C(C)C)c1ccccc1` (stereo not given), the cytotoxicity at 10 µM was -49.1%.

Take `CC(C)OCc1ccc(CNC(=O)NC2(CO)CCCC2)cc1`: the cytotoxicity at 10 µM was -48.9%.

Consider `COCCN1CCC(CNc2cnc3ccccc3n2)CC1`, for which the cytotoxicity at 10 µM is -46.6%.

Turning to `CN(Cc1cc(Br)c2c(c1)OCO2)Cc1cscn1`, the cytotoxicity at 10 µM was -12.2%.

With `Cc1ccc(S(=O)(=O)Cc2nsc(N(C)C)n2)c(C)c1`, the cytotoxicity at 10 µM was -25.2%.

With `Cc1nc(NC(=O)C(C)N(C)Cc2ccc3c(c2)OCO3)sc1C` (stereo not given), the cytotoxicity at 10 µM was 0.787%.

As to `CC(C)c1noc(C(C)N2CCN(c3ccc(C#N)cn3)CC2)n1` (stereo not given), the cytotoxicity at 10 µM is -2.57%.

`O=C(c1n[nH]c(=O)c2ccccc12)N1CCCC1Cn1cccn1` (stereo not given): the cytotoxicity at 10 µM was -0.743%.

`OC[C@@H](O)CN(CCC(F)(F)F)c1ncc(Cl)cn1`: the cytotoxicity at 10 µM amounted to 12.8%.

With `COCCN(CCOC)c1ncccc1I`, the cytotoxicity at 10 µM was -2.69%.

Turning to `c1ccc(Cn2ccnc2CNC2CCCOc3ccccc32)cc1` (stereo not given), the cytotoxicity at 10 µM is -4.34%.

Turning to `CN(CCc1ccccn1)C(=O)C(O)c1ccc(Br)cc1` (stereo not given), the cytotoxicity at 10 µM is -0.779%.

With `CC(C)c1noc(OCc2cccc(C#N)c2)n1`, the cytotoxicity at 10 µM is -43.6%.

With `O=C(Cn1cc(Cl)cn1)N1CCNC1=O`, the cytotoxicity at 10 µM was -13.2%.

Consider `Cc1cccc(N2CC[C@H]3CO[C@H](CN(C)Cc4ccco4)[C@H]3C2)n1`, for which the cytotoxicity at 10 µM is 13.3%.

On to `CCS(=O)(=O)N1CC[C@H]2OCC[C@@]2(C(=O)NC)C1`, for which the cytotoxicity at 10 µM was -72.6%.

As to `C[C@H]1C[C@@H]2CCN(Cc3ccco3)C[C@H]2O1`, the cytotoxicity at 10 µM is -80.1%.

With `Cc1cc(=O)[nH]c(NCCNC(=O)c2ccccc2N2CCCC2)n1`, the cytotoxicity at 10 µM is 0.998%.

Regarding `Cn1ccnc1SCCNC(=O)Cn1cnc2ccccc2c1=O`, the cytotoxicity at 10 µM was -20.7%.

For `c1cc(-c2cncnc2)cc(-c2ccn(CC3CCNC3)n2)c1` (stereo not given), the cytotoxicity at 10 µM is 5.54%.

With `O=C(c1cccc(S(=O)(=O)NC[C@@H]2C[C@H](F)CN2)c1)N1CCCCC1`, the cytotoxicity at 10 µM is 3.5%.

As for `CCCN1CCCC2(CCN(C(=O)CCCn3cncn3)C2)C1=O` (stereo not given), the cytotoxicity at 10 µM was -1.84%.

Consider `CCOC(=O)CC(C)Nc1nc(C(C)(C)C)nc2c1cnn2C` (stereo not given), for which the cytotoxicity at 10 µM was 6.51%.

Consider `OC1(CNCCCN2CCCc3ccccc32)CNCCOC1` (stereo not given), for which the cytotoxicity at 10 µM amounted to 13.2%.

Turning to `CCOc1ccc(CN2CCN(CCOC)[C@@H]3CS(=O)(=O)C[C@@H]32)cc1`, the cytotoxicity at 10 µM is -1.25%.

Regarding `Cc1nc(CN2CCCC(CCc3ccccc3C(F)(F)F)C2)no1` (stereo not given), the cytotoxicity at 10 µM is 2.79%.

`COc1coc(CN2CCCC(CCc3ccccc3C)C2)cc1=O` (stereo not given): the cytotoxicity at 10 µM is -0.931%.

On to `NCc1cn(CC2CCCN(C(=O)NCc3ccc(Cl)cc3)C2)nn1` (stereo not given), for which the cytotoxicity at 10 µM is -22%.

Turning to `CC(C)c1noc(CCNC(=O)C2COc3ccccc3C2)n1` (stereo not given), the cytotoxicity at 10 µM is -1.24%.

For `CN1CCc2[nH]nc(C(=O)N3CCCC4(CC3)CNC(=O)O4)c2C1` (stereo not given), the cytotoxicity at 10 µM is -44.6%.

For `COC[C@@]12CC[C@@H](N3CCOCC3)C[C@H]1CCN(c1ncccc1C)C2`, the cytotoxicity at 10 µM is -1.33%.

With `O=C(NCC1CCCO1)Nc1nnc(C(F)(F)F)s1` (stereo not given), the cytotoxicity at 10 µM turned out to be 1.72%.

In the case of `Cc1cc(C)n(CC(C)NCc2nc(-c3cccnc3)no2)n1` (stereo not given), the cytotoxicity at 10 µM worked out at 0.107%.

`COCC[C@]1(O)CCN(CC(=O)NCc2ccccc2C)C[C@H]1C`: the cytotoxicity at 10 µM was -5.31%.

As to `Cc1nn(C)c(C)c1-c1cc(-c2cc(CC(=O)O)cs2)nc(N)c1C#N`, the cytotoxicity at 10 µM was determined as 0.701%.

`CCCc1nc(C)cc(N2CCNC(C(=O)Nc3ccc(C)nc3)C2)n1` (stereo not given): the cytotoxicity at 10 µM is -48.5%.

For `CCc1ncc(C(=O)N2CCN(c3cnn(C)c(=O)c3)CC2)cn1`, the cytotoxicity at 10 µM was -8.3%.

`CO[C@H]1CN(C(C)C)C[C@@H]1NC(=O)c1cc(COc2ccccc2)[nH]n1`: the cytotoxicity at 10 µM is -2.43%.

For `CCc1nnc(CN(C)C(=O)C2CC(=O)N(C3CC3)C2)o1` (stereo not given), the cytotoxicity at 10 µM was 2.28%.

For `CN(Cc1n[nH]c2c1CCC2)C(=O)CCc1cc2n(n1)CCNC2`, the cytotoxicity at 10 µM was -10.5%.

On to `COCCN(C)C[C@@H]1CN(C(=O)c2ccc(O)c(Cl)c2)C[C@@H]1CO`, for which the cytotoxicity at 10 µM came out at 10.5%.

Regarding `COC(=O)C(C)NCc1ccc2[nH]c(C)c(C)c2c1` (stereo not given), the cytotoxicity at 10 µM came to 2.4%.

On to `CN1CCCC[C@@H]2[C@H]1[C@@H](c1ccccc1)CCN2C(=O)c1cnccn1`, for which the cytotoxicity at 10 µM was -3.81%.

For the compound `COc1ccccc1CC(=O)N1CCC(NCc2ccccn2)CC1`, the cytotoxicity at 10 µM was -11.5%.

With `CC(C)n1ccnc1CN1CCCN(C(=O)c2cnc[nH]2)CC1`, the cytotoxicity at 10 µM is -11.9%.

Take `Cc1ncccc1CNC1CCCN(Cc2noc(C3CC3)n2)C1` (stereo not given): the cytotoxicity at 10 µM is -1.34%.

With `CC(Cn1ccnc1)NC(=O)C1(c2ccccc2)CC1` (stereo not given), the cytotoxicity at 10 µM was -5.74%.

Turning to `COc1ccc(CN2CCN(C(=O)c3ccc(C)n3C)CC2)cc1`, the cytotoxicity at 10 µM is -0.0113%.

For the compound `Cc1csc(N2CCCN(C(=O)c3occc3C)CC2)n1`, the cytotoxicity at 10 µM was -13.8%.

In the case of `Cc1ncc2c(n1)CN(CC(=O)Nc1ccc(Cl)cn1)CC2`, the cytotoxicity at 10 µM was -6.19%.

On to `CNc1snc(C)c1C(=O)N1CCCC(n2cccn2)C1` (stereo not given), for which the cytotoxicity at 10 µM was -3.81%.

Consider `COc1ccc(COCC(O)CNC(=O)c2ccc(C#N)cc2)cc1` (stereo not given), for which the cytotoxicity at 10 µM stood at 0.561%.

`COCc1nc(C(=O)N2CCCC2c2ccc(OC)cc2)cs1` (stereo not given): the cytotoxicity at 10 µM is -3.81%.

`COc1cc(CNC(=O)c2c(C)noc2C(C)C)ccn1`: the cytotoxicity at 10 µM is -7.9%.

For the compound `COc1cccc(S(=O)(=O)NC(=O)COc2c(C)cccc2C)c1`, the cytotoxicity at 10 µM is -5.84%.

`CCN(Cc1ccc2c(c1)OCCO2)S(=O)(=O)N(C)C(C)C`: the cytotoxicity at 10 µM was -9.21%.

Regarding `O=C(Cc1ccc2c(c1)CCC2)NCCNc1ncccn1`, the cytotoxicity at 10 µM is -3.93%.

Regarding `CCc1ccc(S(=O)(=O)Nc2cc(OC)c(OC)cc2C(=O)O)s1`, the cytotoxicity at 10 µM is -7.22%.

Consider `Cc1ccc(-c2nc(CN3CCc4c(ncn4C)C3)cs2)o1`, for which the cytotoxicity at 10 µM was -11.3%.

Turning to `CC(C)c1cc(CNC(=O)N2CCC(Cc3cnn(C)c3)C2)on1` (stereo not given), the cytotoxicity at 10 µM is -10.9%.

As for `CC(=O)N1CCCN(C(=O)CCc2c(C)noc2C)CC1`, the cytotoxicity at 10 µM is -6.38%.

On to `O=C(NCc1ccc(-n2cncn2)nc1)c1ccoc1`, for which the cytotoxicity at 10 µM is -2.38%.

For `Cc1cccc(CCC(=O)N2CCCC(c3cc(C(N)=O)[nH]n3)C2)c1` (stereo not given), the cytotoxicity at 10 µM is -7.1%.

Regarding `Cn1ccc(C(=O)NCc2cccc(N3CCCCC3=O)c2)cc1=O`, the cytotoxicity at 10 µM was -6.68%.

As for `CCN1CCN(Cc2ccnc(-c3cccnc3)n2)CC1`, the cytotoxicity at 10 µM is -5.23%.

In the case of `Cc1cc(C(=O)N2CCC3(C2)CN(c2ccsc2)C(=O)CN3C)[nH]n1` (stereo not given), the cytotoxicity at 10 µM is -75.2%.

For the compound `Cc1noc(C)c1CN1CC[C@H]2OCC[C@@]2(C(=O)NCC2CC2)C1`, the cytotoxicity at 10 µM is -77.2%.

On to `Cc1ccc(N2CC[C@H]3O[C@H](C(=O)N4CCCCO4)CC[C@H]32)nn1`, for which the cytotoxicity at 10 µM was determined as 10.1%.

As for `C[C@H]1C[C@H]2CN(Cc3ccccn3)CC[C@@H]2O1`, the cytotoxicity at 10 µM is -78.2%.

`Fc1ccc(CN2CCCn3cnc(COCC4CC4)c3C2)cc1`: the cytotoxicity at 10 µM came out at 7.43%.

Take `Cc1ccc2c(c1)CN(C(=O)c1cccnc1)C(CN(C)C)CO2` (stereo not given): the cytotoxicity at 10 µM is -25.5%.

As for `O=C1NCC[C@]12CN(Cc1nccs1)C[C@H]2c1ccccc1`, the cytotoxicity at 10 µM was found to be 11%.

As for `CSCCCN1C[C@@H]2CC[C@H]1CN(Cc1[nH]cnc1C)C2`, the cytotoxicity at 10 µM was determined as 1.2%.

The values above are taken from ChEMBL document CHEMBL4513216, “Probing the Open Global Health Chemical Diversity Library for Multistage-Active Starting Points for Next-Generation Antimalarials” (ACS Infect Dis, 2020).
